The values that follow come from PMC5289284 (Journal of medicinal chemistry, 2016).

Bounds are passed on as bounds.

One test concerns the target PI3Kγ (Homo sapiens, UniProt P48736). Briefly: PI3Kγ lipid kinase membrane capture assay. Format: biochemical. As to conditions: for fold selective over PI3Kγ: PI4KIIIβ versus PI3Kγ; for potency for PI3Kγ compared with compound 1: relative to compound 1, Fig. 2A. An outline of the steps: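 Radiometric membrane-capture assay. For PI3Kγ, 5nM enzyme was preincubated 15 min with test compound, then cold ATP plus γ32P-ATP was added for 15 min. PI3Kγ final conditions: 50mM HEPES pH 7.5, 100mM NaCl, 0.03% CHAPS, 10mM MgCl2, 80µM PIP2, 10µM ATP, 1uCi. PI4KIIIβ ran 30 min with 2.5nM enzyme, 100µM PI, Bis-Tris Propane pH 7.5, Triton X-100, 10µM ATP, 1uCi. Both used 2% DMSO final.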

The target of another test is PI4KIIIβ (Homo sapiens, UniProt Q9UBF8). The test is described as follows: PI4KIIIβ lipid kinase membrane capture assay. Format: biochemical. As to conditions: for potency for PI4KIIIβ compared with compound 1: relative to compound 1, Fig. 2A. Put shortly: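 Recombinant PI4KIIIβ with a phosphoinositide substrate and γ32P-ATP in a membrane-capture format. Test compound diluted into 10% DMSO and kinase assay buffer. After the reaction, a 4 µL aliquot was spotted on 0.2 µm nitrocellulose, dried 5 min under a heat lamp, then washed once for 30 s and 6×5 min in 1M NaCl/1% phosphoric acid.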
Chain of PI4KIIIβ (Q9UBF8 whole entry): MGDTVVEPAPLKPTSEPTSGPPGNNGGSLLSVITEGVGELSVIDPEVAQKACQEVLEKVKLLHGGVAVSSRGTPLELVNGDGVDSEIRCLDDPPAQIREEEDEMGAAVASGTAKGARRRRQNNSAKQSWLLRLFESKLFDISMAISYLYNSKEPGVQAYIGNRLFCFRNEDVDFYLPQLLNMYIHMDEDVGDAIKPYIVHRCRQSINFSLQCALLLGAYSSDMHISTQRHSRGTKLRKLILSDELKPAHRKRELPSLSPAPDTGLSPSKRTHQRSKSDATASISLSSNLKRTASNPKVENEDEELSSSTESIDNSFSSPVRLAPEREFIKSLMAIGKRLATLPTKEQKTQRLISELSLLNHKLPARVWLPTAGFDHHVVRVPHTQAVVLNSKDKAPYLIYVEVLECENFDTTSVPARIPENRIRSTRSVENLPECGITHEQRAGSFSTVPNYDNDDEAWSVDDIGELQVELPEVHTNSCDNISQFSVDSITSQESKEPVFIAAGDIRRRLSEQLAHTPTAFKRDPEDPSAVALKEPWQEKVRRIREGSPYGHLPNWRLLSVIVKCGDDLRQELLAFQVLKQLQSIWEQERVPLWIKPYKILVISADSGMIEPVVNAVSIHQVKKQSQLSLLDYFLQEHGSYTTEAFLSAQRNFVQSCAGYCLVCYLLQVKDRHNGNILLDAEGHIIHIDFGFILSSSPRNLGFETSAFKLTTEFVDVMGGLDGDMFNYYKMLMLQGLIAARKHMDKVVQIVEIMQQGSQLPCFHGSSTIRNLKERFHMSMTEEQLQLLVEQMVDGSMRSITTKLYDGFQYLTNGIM

Another test concerns the target vps34 (Homo sapiens, UniProt Q8NEB9). Briefly: vps34 lipid kinase membrane capture assay. It counts as biochemical. Conditions: for potency for vps34 compared with compound 1: relative to compound 1, Fig. 2A; for inhibition of vps34: concentrations up to 20 µM, MnCl2. Put shortly: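 Recombinant vps34 (10nM) was preincubated 15 min with test compound diluted in 10% DMSO/kinase buffer. Cold ATP plus γ32P-ATP (final 10µM ATP, 2.5uCi) was added and the reaction ran 1 hour. Final buffer: 50mM HEPES pH 7.5, 0.1% CHAPS, 2mM MnCl2, 1mM EGTA, 2mM DTT, 100µM PI, 500ng/µL BSA, 2% DMSO. Product was spotted on nitrocellulose and washed in 1M NaCl/1% phosphoric acid.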

The target of another test is PI3Kδ (Homo sapiens, UniProt O00329). Briefly: PI3Kδ lipid kinase membrane capture assay. Format: biochemical. As to conditions: for potency for PI3Kδ compared with compound 1: relative to compound 1, Fig. 2A; for fold selective over PI3Kδ: PI4KIIIβ versus PI3Kδ.
Chain of PI3Kδ (O00329 whole entry): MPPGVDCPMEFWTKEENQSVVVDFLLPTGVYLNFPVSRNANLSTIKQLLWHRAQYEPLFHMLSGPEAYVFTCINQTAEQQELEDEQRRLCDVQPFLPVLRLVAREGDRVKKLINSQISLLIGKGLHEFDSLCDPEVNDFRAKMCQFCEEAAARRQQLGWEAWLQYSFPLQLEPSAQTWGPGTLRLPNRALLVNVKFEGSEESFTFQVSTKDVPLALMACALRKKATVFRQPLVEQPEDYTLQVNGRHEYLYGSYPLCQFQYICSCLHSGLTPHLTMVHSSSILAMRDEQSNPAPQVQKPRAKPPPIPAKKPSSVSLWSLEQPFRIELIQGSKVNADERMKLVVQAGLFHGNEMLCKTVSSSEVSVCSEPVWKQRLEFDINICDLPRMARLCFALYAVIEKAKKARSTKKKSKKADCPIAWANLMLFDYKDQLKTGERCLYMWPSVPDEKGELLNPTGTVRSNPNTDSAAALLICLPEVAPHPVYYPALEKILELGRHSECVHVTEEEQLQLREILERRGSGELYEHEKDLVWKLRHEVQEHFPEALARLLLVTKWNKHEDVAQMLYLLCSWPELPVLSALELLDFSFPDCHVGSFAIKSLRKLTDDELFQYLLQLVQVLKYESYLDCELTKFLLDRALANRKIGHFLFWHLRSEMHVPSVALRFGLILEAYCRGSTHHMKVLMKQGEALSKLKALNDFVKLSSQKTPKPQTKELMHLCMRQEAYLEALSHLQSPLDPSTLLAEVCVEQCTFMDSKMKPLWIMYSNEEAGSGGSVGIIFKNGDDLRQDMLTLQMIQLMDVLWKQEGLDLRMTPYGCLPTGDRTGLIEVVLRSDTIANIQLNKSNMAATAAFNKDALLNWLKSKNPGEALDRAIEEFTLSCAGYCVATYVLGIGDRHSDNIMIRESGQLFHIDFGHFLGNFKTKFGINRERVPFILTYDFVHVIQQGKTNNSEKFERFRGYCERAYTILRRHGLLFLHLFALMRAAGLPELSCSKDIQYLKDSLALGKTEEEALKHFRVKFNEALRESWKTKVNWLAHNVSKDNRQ
Chain of PI3Kδ (P27986 whole entry partner): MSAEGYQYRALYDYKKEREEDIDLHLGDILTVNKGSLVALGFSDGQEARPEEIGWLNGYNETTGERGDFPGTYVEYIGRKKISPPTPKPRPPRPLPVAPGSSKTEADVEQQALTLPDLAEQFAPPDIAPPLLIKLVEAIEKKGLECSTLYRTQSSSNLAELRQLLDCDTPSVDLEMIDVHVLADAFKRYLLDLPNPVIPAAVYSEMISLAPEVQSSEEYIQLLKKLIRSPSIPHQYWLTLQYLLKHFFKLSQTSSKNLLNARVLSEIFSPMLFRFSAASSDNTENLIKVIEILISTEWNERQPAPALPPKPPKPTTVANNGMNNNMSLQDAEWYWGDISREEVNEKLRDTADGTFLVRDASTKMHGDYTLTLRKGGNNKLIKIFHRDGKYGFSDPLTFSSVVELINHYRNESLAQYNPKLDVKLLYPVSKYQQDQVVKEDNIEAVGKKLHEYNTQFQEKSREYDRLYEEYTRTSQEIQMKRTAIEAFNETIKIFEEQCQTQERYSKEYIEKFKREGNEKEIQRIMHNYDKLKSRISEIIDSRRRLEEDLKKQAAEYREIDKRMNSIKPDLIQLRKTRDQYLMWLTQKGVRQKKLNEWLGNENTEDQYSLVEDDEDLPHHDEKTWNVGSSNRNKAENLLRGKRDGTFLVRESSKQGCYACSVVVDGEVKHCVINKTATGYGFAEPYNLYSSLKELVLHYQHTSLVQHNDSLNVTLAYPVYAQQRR
In test [1] the test system is HCVcc genotype 2a reporter virus J6/JFH1-GLuc in Huh 7.5 cells. Briefly: HCV2a antiviral assay. Format: cell-based, Hepatitis C virus. Conditions: Huh 7.5 cells stably infected with J6/JFH1-GLuc, three days incubation.

Chain of vps34 (Q8NEB9 whole entry): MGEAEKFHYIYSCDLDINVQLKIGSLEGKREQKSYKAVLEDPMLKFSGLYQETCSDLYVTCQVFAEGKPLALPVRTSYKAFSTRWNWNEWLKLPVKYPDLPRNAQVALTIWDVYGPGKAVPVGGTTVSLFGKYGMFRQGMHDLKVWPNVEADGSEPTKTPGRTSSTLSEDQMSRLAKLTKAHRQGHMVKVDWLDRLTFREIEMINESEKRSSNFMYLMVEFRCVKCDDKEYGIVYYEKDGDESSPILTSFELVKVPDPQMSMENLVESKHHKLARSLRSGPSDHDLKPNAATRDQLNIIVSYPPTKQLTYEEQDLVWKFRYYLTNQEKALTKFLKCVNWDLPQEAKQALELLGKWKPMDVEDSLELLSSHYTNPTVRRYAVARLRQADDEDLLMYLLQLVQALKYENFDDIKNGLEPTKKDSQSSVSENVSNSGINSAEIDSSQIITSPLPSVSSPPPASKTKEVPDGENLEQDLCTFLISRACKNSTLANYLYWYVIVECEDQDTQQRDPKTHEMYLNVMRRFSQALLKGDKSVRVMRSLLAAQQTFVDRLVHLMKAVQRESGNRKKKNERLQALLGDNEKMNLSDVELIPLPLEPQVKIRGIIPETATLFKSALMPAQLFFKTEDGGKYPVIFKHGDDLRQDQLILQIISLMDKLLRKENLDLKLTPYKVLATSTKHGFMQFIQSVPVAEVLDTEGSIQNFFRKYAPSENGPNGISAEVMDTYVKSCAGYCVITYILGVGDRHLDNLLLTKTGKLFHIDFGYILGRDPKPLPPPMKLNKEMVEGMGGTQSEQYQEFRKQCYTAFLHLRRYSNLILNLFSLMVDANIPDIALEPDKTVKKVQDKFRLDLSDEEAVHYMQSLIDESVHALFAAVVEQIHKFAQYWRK
Chain of PI3Kγ (P48736 whole entry): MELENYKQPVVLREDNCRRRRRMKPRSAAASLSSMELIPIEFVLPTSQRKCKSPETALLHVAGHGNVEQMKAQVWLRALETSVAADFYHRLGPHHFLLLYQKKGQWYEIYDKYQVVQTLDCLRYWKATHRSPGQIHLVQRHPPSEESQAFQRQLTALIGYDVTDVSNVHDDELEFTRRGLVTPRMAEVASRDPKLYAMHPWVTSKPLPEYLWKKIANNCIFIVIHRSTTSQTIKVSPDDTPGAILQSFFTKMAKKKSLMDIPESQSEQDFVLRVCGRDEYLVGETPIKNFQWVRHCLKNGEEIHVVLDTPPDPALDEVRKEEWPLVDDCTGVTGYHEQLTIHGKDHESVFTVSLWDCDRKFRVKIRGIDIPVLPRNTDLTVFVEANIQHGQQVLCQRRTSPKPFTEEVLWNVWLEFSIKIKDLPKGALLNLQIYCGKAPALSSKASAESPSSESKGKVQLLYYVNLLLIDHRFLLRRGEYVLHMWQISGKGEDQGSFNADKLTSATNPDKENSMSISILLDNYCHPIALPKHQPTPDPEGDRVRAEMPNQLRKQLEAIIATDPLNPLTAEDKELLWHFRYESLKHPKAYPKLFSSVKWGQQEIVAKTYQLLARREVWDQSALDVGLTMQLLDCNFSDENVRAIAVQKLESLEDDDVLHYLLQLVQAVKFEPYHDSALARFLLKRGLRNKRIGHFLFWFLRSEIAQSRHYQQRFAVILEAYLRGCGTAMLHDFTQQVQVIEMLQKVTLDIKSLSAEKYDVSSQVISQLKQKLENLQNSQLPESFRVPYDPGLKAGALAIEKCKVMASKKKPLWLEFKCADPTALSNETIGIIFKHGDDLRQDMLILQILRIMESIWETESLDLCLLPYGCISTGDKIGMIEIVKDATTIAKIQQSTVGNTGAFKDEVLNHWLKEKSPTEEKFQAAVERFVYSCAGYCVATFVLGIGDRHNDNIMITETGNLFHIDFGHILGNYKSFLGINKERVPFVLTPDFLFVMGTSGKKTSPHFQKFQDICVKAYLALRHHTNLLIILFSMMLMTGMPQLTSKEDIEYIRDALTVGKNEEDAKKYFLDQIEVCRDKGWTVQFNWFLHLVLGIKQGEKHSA

As to `Cc1nc(NC(=O)C2CCCC2)sc1-c1ccc(Cl)c(S(=O)(=O)NCCO)c1` [compound 5], on PI3Kγ, the “fold selective over PI3Kγ” value is on record as more than 90 fold.

Regarding `CC(=O)Nc1nc(C)c(-c2ccc(Br)c(S(=O)(=O)NCCO)c2)s1` [compound 2], the “potency for PI4KIIIβ compared with compound 1” value at PI4KIIIβ is “slight increase in potency”. The “potency for vps34 compared with compound 1” value at vps34 is listed as “slight increase in potency”. Besides, at PI3Kγ, the “potency for PI3Kγ compared with compound 1” value is “slight decrease in potency”. Also, the “potency for PI3Kδ compared with compound 1” value at PI3Kδ is recorded as “slight increase in potency”.

In the case of `COc1ccc(-c2sc(NC(=O)C(C)(C)C)nc2C)cc1S(=O)(=O)Nc1ccc(O)cc1` [compound 10], on PI4KIIIβ (panel of nine related lipid kinases), the “fold selective for PI4KIIIβ across all enzymes tested” value was more than 200 fold. Besides, the “inhibition of vps34” value on vps34 is “no inhibition”. Further, the “fold selective over PI3Kγ” value at PI3Kγ is listed as more than 1000 fold. Further, on PI3Kδ, the “fold selective over PI3Kδ” value is more than 200 fold. Further, the “anti-viral activity against Hepatitis C Virus and toxicity” value in test [1] was “best combination of anti-viral efficacy, and lowest toxicity”.

In the case of `CC(=O)Nc1nc(C)c(-c2ccc(Cl)c(S(=O)(=O)Nc3ccc(F)cc3)c2)s1` [compound 7], the “potency for PI4KIIIβ compared with compound 1” value at PI4KIIIβ was “minimal differences in both potency and specificity”.

In the case of `CC(=O)Nc1nc(C)c(-c2ccc(Cl)c(S(=O)(=O)Nc3ccc(O)cc3)c2)s1` [compound 6], the “potency for PI4KIIIβ compared with compound 1” value at PI4KIIIβ is “large increase in potency”. Further, on vps34, the “potency for vps34 compared with compound 1” value is recorded as “large increase in potency”. Moreover, the “potency for PI3Kγ compared with compound 1” value at PI3Kγ was “large increase in potency”. Also, the “potency for PI3Kδ compared with compound 1” value on PI3Kδ is recorded as “large increase in potency”.

Take `COc1ccc(-c2sc(NC(C)=O)nc2C)cc1S(=O)(=O)NCCO` [compound 3]: the “potency for PI4KIIIβ compared with compound 1” value at PI4KIIIβ is recorded as “increase in potency”. The “fold selective over PI3Kγ” value at PI3Kγ was more than 40 fold. The “fold selective over PI3Kδ” value on PI3Kδ is reported as more than 40 fold.

As to `COc1ccc(-c2sc(NC(=O)C3CCCC3)nc2C)cc1S(=O)(=O)Nc1ccc(O)cc1` [compound 9], the “inhibition of vps34” value at vps34 was “no inhibition”. Further, the “fold selective over PI3Kγ” value on PI3Kγ is recorded as more than 140 fold. On PI3Kδ, the “fold selective over PI3Kδ” value was more than 20 fold. Also, the “anti-viral activity against Hepatitis C Virus and toxicity” value in test [1] is “best combination of anti-viral efficacy, and lowest toxicity”.

On to `Cc1nc(NC(=O)C(C)(C)C)sc1-c1ccc(Cl)c(S(=O)(=O)NCCO)c1` [compound 4], for which the “fold selective over PI3Kγ” value at PI3Kγ is more than 600 fold.
